Key:
[1] = Inhibition of sheep brain tubulin assembly by UV-spectrophotometry; set-up: species or system Ovis aries
Outline: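 Microtubule assembly run at 3 mg/mL tubulin; IC50 defined as the concentration inhibiting the rate of assembly by 50%.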

HCT-116 = assay: Antiproliferative activity against human HCT116 cells after 72 hrs; format: functional, cell-based; details: HCT-116, 72 h
Outline: (§1)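 Cells exposed to compound for 72 h; IC50 taken as the concentration giving 50% inhibition of cell proliferation.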

[2] = Antiproliferative activity against human U87 cells after 72 hrs; format: functional, cell-based, U-87MG ATCC; details: U-87 MG; outline: as §1
K562 = assay: Antiproliferative activity against human K562 cells after 72 hrs; format: functional, cell-based; details: K562, 72 h; outline: as §1
MCF7 = assay: Antiproliferative activity against human MCF7 cells after 72 hrs; format: functional, cell-based; details: MCF7, 72 h; outline: as §1

| Compound | IC50 [1] | IC50 (HCT-116) | IC50 (K562) | IC50 (MCF7) | IC50 [2] |
| --- | --- | --- | --- | --- | --- |
| CC[C@H](C)[C@H](NC(=O)[C@@H]1CCCN1C(=O)[C@H]1NC(=O)[C@H](C(C)C)NC(=O)[C@@H](NC)[C@@H](O)c2cc(Cl)c(O)c(c2)O[C@]1(C)CC)C(=O)NC(CC(=O)O)C(=O)O (mixture of isomers) | 0.4 µM | – | – | – | – |
| C=C(C)[C@@H]1NC(=O)[C@@H](NC)[C@@H](O)c2cc(Cl)c(O)c(c2)O[C@](C)(CC)[C@@H](C(=O)N2CC=C[C@H]2C(=O)N/C(C(=O)N/C(=C/C(=O)O)C(=O)O)=C(\C)CC)NC1=O [PHOMOPSIN A] | 0.56 µM | – | – | – | – |
| CC[C@]1(O)C[C@@H]2CN(CCc3c([nH]c4ccccc34)[C@@](C(=O)OC)(c3cc4c(cc3OC)N(C)[C@H]3[C@@](O)(C(=O)OC)[C@H](OC(C)=O)[C@]5(CC)C=CCN6CC[C@]43[C@@H]65)C2)C1 [VINBLASTINE] | 2.1 µM | – | 0.0027 µM | 0.0007 µM | 0.001 µM |

Second part, led by results:

| IC50 [1] | IC50 (HCT-116) | IC50 (K562) | IC50 (MCF7) | Compound | IC50 [2] |
| --- | --- | --- | --- | --- | --- |
| 1 µM | 0.7 µM | 0.12 µM | 0.23 µM | CCC1=C[C@@H]2CN(C1)C[C@H](CN1CCC[C@H]1C(=O)OC)Cc1c([nH]c3ccccc13)[C@@](C(=O)OC)(c1cc3c(cc1OC)N(C)[C@H]1[C@@](O)(C(=O)OC)[C@H](OC(C)=O)[C@]4(CC)C=CCN5CC[C@]31[C@@H]54)C2 | 0.025 µM |
| 2.7 µM | 1 µM | 0.25 µM | 0.8 µM | CCC1=C[C@@H]2CN(C1)C[C@H](CN1CCC[C@H]1C(=O)N[C@H](C(=O)OC)[C@@H](C)CC)Cc1c([nH]c3ccccc13)[C@@](C(=O)OC)(c1cc3c(cc1OC)N(C)[C@H]1[C@@](O)(C(=O)OC)[C@H](OC(C)=O)[C@]4(CC)C=CCN5CC[C@]31[C@@H]54)C2 | 0.4 µM |
| 0.6 µM | – | 0.0035 µM | 0.004 µM | CCC1=C[C@@H]2CN(C1)Cc1c([nH]c3ccccc13)[C@@](C(=O)OC)(c1cc3c(cc1OC)N(C)[C@H]1[C@@](O)(C(=O)OC)[C@H](OC(C)=O)[C@]4(CC)C=CCN5CC[C@]31[C@@H]54)C2 [VINORELBINE] | 0.002 µM |

Reference: ChEMBL document CHEMBL3286386, “One-pot synthesis of vinca alkaloids-phomopsin hybrids” (J Med Chem, 2014)
